E-sel inducer = induces E-selectin expression in human endothelial cells. activation, % at 7.58 µM. 0.37% of 260,000 active. HUVEC E-selectin immunofluorescence imaging; normalized: neutral wells 0, TNF-alpha wells 100;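 active = mean E-selectin-positive cell signal at least 10% of the positive control, reached in at least 60% of replicates, without over 20% cell loss; inconclusive = no rule given, readout overlaps actives, possibly toxicity-flagged; inactive = the rest, including those meeting only one limit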
Target sequence (P16581 whole entry, looked up): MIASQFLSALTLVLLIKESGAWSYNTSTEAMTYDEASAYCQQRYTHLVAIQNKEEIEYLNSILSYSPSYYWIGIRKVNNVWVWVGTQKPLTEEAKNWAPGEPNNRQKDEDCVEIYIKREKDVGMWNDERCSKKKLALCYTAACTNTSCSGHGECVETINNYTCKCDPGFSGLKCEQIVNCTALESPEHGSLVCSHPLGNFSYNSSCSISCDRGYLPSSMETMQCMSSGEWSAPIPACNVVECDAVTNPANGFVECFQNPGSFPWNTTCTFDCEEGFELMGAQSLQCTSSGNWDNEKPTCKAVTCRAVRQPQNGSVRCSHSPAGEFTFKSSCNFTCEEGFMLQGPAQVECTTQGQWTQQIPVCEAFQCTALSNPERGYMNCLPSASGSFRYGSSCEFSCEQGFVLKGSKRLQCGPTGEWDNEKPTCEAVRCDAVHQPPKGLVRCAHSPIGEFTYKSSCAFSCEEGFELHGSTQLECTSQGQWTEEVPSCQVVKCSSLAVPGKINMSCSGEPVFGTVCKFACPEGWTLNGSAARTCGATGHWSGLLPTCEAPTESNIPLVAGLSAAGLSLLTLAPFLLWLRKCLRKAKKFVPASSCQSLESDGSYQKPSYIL
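System: HUVEC / Compound: single concentration / Signal: immunofluorescence imaging / Read-out: percent E-selectin-positive cells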
Statin myotox sup = suppressors of simvastatin-induced myotoxicity in C2C12 myotubes; ATP luminescence, 48 h; scaled: DMSO 0, geranylgeraniol control 100; rescue of ATP level, % at 7.49 µM; 0.78% of 330,000 active; AID 602340;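 active = mean ATP rescue above about 67%, or every replicate alone reaching that limit, limit read from the data, passing the limit was not always enough; inconclusive = no clear call, values can overlap the other calls; inactive = mean under the limit and some replicate under it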;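 note: myotubes were challenged with 10 µM simvastatin during compound exposure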
DENV2 CPE rescue = DENV2-induced cell death inhibition; AID 651640; DENV2-infected cells, cytopathic effect rescue, plate reader; 1.7% of 350,000 active; CPE inhibition, % at 9.99 µM; in the data active = CPE inhibition above about 20%, passing the limit was not always enough; inconclusive = no clear call, values can overlap the other calls; tested in BHK-21 cells;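 note: 0% = median of neutral control wells and 100% = median of positive control wells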
Active calls of the source: *; u = inconclusive; x = no result given; ! = a repeat was not active. Shown are actives, neighbours in structure and some others; about 2.2% of the full set was active somewhere.

SMILES	E-sel inducer	Statin myotox sup	DENV2 CPE rescue
C[C@@H]1CCCCO[C@H](CN(C)CC2CCCCC2)[C@@H](C)CN([C@H](C)CO)C(=O)c2cc(NS(=O)(=O)c3ccccc3)ccc2O1	-0.1	u	27.6*
Cc1noc(C)c1NC(=O)Nc1ccc2c(c1)C(=O)N([C@@H](C)CO)C[C@H](C)[C@@H](CN(C)S(=O)(=O)c1ccc(F)cc1)OCCCC[C@@H](C)O2	-0.1	x	u
CCOc1ncccc1C(=O)OCc1ccc(C(=O)OC)cc1	0.8	x	5.3
Cc1ccc(C(=O)Nc2cc(C)nn2CCC#N)cc1	32.5*	-5.2	11.7
C[C@@H]1CCCCO[C@H](CN(C)C(=O)Cc2ccccc2)[C@@H](C)CN([C@@H](C)CO)C(=O)c2cc(NS(=O)(=O)c3cn(C)cn3)ccc2O1	0.1	u	31.4*
O=C(c1ccccc1)N1CC[C@@H]2[C@@H](CO)Nc3ccc(-c4ccccc4F)cc3[C@@H]21	0.1	16.1	33.1*
Cc1nnc(NC(=O)CCn2c(=O)oc3ccc(Cl)cc32)s1	0.0	-3.1	23.5*
O=C(C[C@H]1CC[C@@H]2[C@H](COC[C@H](O)CN2C(=O)Nc2cc(Cl)cc(Cl)c2)O1)N1CCCCC1	0.2	-3.8	-3.2
C[C@@H]1CN([C@H](C)CO)C(=O)c2cc(NC(=O)Nc3cccc4ccccc34)ccc2O[C@H]1CN(C)Cc1ccc(C(=O)Nc2ccccc2N)cc1	-2.9	30.4	7.6
COc1ccccc1C#Cc1cnc2c(c1)C(=O)N([C@H](C)CO)C[C@@H](C)[C@@H](CN(C)C(=O)CC1CC1)O2	0.1	x	-3.3
COc1cccc(CNC(=O)CCC2CCCN(C(=O)c3cccc(Cl)c3)C2)c1 (centres undefined)	x	2.6	-0.7
C[C@H]1CN([C@@H](C)CO)C(=O)Cc2cc(NC(=O)Nc3ccc4c(c3)OCO4)ccc2O[C@H]1CN(C)S(=O)(=O)c1cn(C)cn1	u	-9.9	x
C[C@@H]1CCCCO[C@@H](CN(C)C(=O)CCC(F)(F)F)[C@H](C)CN([C@H](C)CO)C(=O)c2cc(N(C)C)ccc2O1	0.1	-21.8	x
CCNC(=O)C[C@H]1CC[C@@H]2[C@H](COc3ccc(NC(=O)c4ccccc4)cc3C(=O)N2C)O1	-0.1	-25.3	7.3
CC1CCC(CN2C(Nc3ccccc3)=NC[C@@H]2Cc2ccccc2)CC1 (some centres undefined)	0.2	-7.0	-2.9
CC1(C(=O)NS(=O)(=O)c2ccccc2C(F)(F)F)CCN1C(=O)CCc1ccccc1 (centres undefined)	-0.1	3.3	49.4*
O=C(C1CCOCC1)N1CC(=O)N2[C@@H](CO)[C@H](c3ccc(C#CC4CCCC4)cc3)[C@@H]2C1	0.5	x	52.4*
CN(C)C(=O)c1cccc(-c2ccc([C@@H]3[C@@H](C#N)N(C(=O)C4CCCC4)[C@H]3CO)cc2)c1	0.0	x	8.9
C[C@H]1CN([C@@H](C)CO)C(=O)c2cc(NC(=O)Nc3ccc(C(F)(F)F)cc3)ccc2O[C@@H]1CN(C)C(=O)Nc1ccc2c(c1)OCO2	-0.4	54.0	3.2
O=C(Nc1ccccc1C(F)(F)F)C(O)(c1ccccc1)C1CCCCC1 (centres undefined)	0.0	-6.6	49.6*
NC(=S)NNC(=O)C12CC3CC(CC(C3)C1)C2	54.9*	7.7	-3.1
COc1ccc(C(O)(CC(C)C)C(CN2CCOCC2)c2ccccc2)cc1 (centres undefined)	-0.2	29.7	18.6
NCC[C@H]1CC[C@@H](NC(=O)Nc2ccc(F)cc2)[C@H](CO)O1	0.6	-1.6	-11.2
Cc1ccc([C@@H]2[C@@H]3C(=O)N(C)C(=O)[C@@H]3[C@]3(C)C(=O)N(Cc4ccccc4)CC(=O)N23)o1	-0.1	-9.7	-4.0
O=C(C[C@@H]1CC[C@H]2[C@@H](COC[C@H](O)CN2C(=O)c2ccc3c(c2)OCO3)O1)NCCN1CCCCC1	0.0	32.1	-0.1
SMILES	E-sel inducer	Statin myotox sup	DENV2 CPE rescue
CCN1CCN(CC(=O)Nc2nc3ccc(C)cc3s2)CC1	x	-11.2	24.6*
Cc1ccc(OCC(=O)Nc2nnc(S(=O)(=O)N3CCCCCC3)s2)cc1C	0.1	-2.6	-5.6
CCS(=O)(=O)N1CC2(C1)[C@@H](c1ccccc1)[C@@H](CO)N2Cc1ccc(F)cc1	-0.2	x	0.8
Cn1cnc(CCNC(=O)C[C@@H]2CC[C@H]3[C@@H](COC[C@@H](O)CN3C(=O)C3CC3)O2)c1	-0.1	1.2	-13.6
C[C@H](CO)N1C[C@H](C)[C@@H](CN(C)Cc2cncnc2)Oc2ncc(C#CC3CCCCC3)cc2C1=O	0.1	-10.7	-6.8
C/C(=N\NC(=O)c1ccc(CSc2cccc3cccnc23)cc1)C1CCCCC1	-1.4	9.8	102.5*
COc1ccc(C(=O)C2CCCN(Cc3cc(C)c(O)c(C)c3)C2)c(OC)c1 (centres undefined)	x	9.4	7.0
CCC(=O)Nc1ccc2c(c1)C(=O)N(C)C[C@@H](OC)[C@H](C)CN(C(=O)COC)[C@H](C)CO2	-0.1	5.1	-3.7
COc1ccc(CCNC(=O)C2CCC(=O)N(CCc3ccc(OC)cc3)C2)cc1 (centres undefined)	x	1.1	-2.2
COC(=O)C[C@@H]1CC[C@@H]2[C@H](COc3ccc(NS(=O)(=O)c4ccccc4Cl)cc3C(=O)N2C)O1	-0.1	-12.9	u
Cc1ccc(C(=O)Nc2ccc(CN3CCCCC3)cc2)c(C)c1	x	x	34.8*
CC(c1nc2ccccc2c(=O)[nH]1)N1CCOCC1 (centres undefined)	x	0.1	-5.2
C[C@H]1CN([C@@H](C)CO)C(=O)c2cc(NS(=O)(=O)c3ccc(F)cc3)ccc2O[C@H]1CN(C)S(=O)(=O)c1ccc(Cl)cc1	-0.6	x	26.3*
CO[C@H]1CN(C)C(=O)c2cc(NS(C)(=O)=O)ccc2OC[C@H](C)N(C(=O)c2ccc3c(c2)OCO3)C[C@@H]1C	-0.1	-12.1	41.7*
O=C(c1cnccn1)N1CC[C@@H]2[C@H](CO)Nc3ccc(-c4ccccc4F)cc3[C@@H]21	0.6	5.3	u
O=C(C[C@@H]1C=C[C@H](NC(=O)Nc2ccc(F)cc2)[C@@H](CO)O1)NCc1ccccn1	-0.3	4.1	-3.6
C[C@@H]1CN([C@H](C)CO)C(=O)c2cc(NC(=O)Nc3ccc(C(F)(F)F)cc3)ccc2O[C@@H](C)CCCCO[C@@H]1CN(C)S(=O)(=O)c1cn(C)cn1	0.7	-55.4	-4.3
COc1ccc(NC(=O)Nc2ccc3c(c2)CC(=O)N([C@H](C)CO)C[C@H](C)[C@@H](CN(C)S(=O)(=O)c2ccc(OC)cc2)O3)cc1	0.4	21.3	69.6*
CNC[C@@H]1OCCCC[C@H](C)Oc2ccc(NS(C)(=O)=O)cc2C(=O)N([C@@H](C)CO)C[C@@H]1C	-0.3	-20.7	131.5*
CCCCn1c(N)c(N(CC(C)C)C(=O)c2cccc(S(=O)(=O)N3CCCCC3)c2)c(=O)[nH]c1=O	x	1.0	-8.0
CCC(=O)N(C)C[C@H]1Oc2ncc(/C=C/c3ccccc3)cc2C(=O)N([C@@H](C)CO)C[C@H]1C	-0.2	15.0	0.9
COc1cccc(OC)c1C(=O)N1CCN(S(=O)(=O)c2ccc(C)cc2)CC1	x	126.1*	x
O=C(Nc1cccc(F)c1)N1CCCCN2[C@H](CO)[C@H](c3ccc(-c4ccccc4F)cc3)[C@H]2C1	-0.8	x	-1.8
CS(=O)(=O)N1[C@@H]2c3ccc(-c4ccc(F)cc4)c(=O)n3C[C@H]1[C@H](CO)[C@H]2C(=O)NCC1CC1	-0.3	-5.5	121.2*
O=C(c1cccc(F)c1)N1C[C@H]2[C@@H](c3ccccc31)[C@H](CO)N2C(=O)C1CCCC1	0.2	-10.6	-2.1
O=C(c1ccccc1)N1CC[C@@H]2[C@@H](CO)Nc3ccc(C#Cc4cccc(F)c4)cc3[C@@H]21	-0.6	-8.2	23.3*
C[C@@H]1CN([C@@H](C)CO)C(=O)c2cccc(NC(=O)C3CCCCC3)c2O[C@@H]1CN(C)C(=O)NC1CCCCC1	-0.3	-3.1	32.6*!
Cc1noc(C)c1NC(=O)Nc1ccc2c(c1)CC(=O)N([C@@H](C)CO)C[C@@H](C)[C@H](CN(C)S(=O)(=O)c1cccs1)O2	12.0	-19.0	0.6
COc1ccc(NC(=O)Nc2ccc3c(c2)C(=O)N([C@@H](C)CO)C[C@@H](C)[C@@H](CN(C)C(=O)Nc2ccc(OC)cc2)O3)cc1	0.0	0.2	25.7*
